Data from ChEMBL document CHEMBL5500359, “Identification of a new bisindolinone arresting IGROV1 cells proliferation” (Eur J Med Chem, 2024).
Calls of active or inactive are those of the source. The rule behind the calls is not given here.

How the values were obtained:
IGROV-1 [1] = assay: Downregulation of ITAG5 level in human IGROV-1 cells at 5 uM incubated for 6 hrs by Western blot analysis; type: functional, cell-based
In short: (§1)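 IGROV1 exposed to 5 μM; RIPA lysates at 4 °C, protein quantified, SDS-PAGE (12.5% or 7.5%), nitrocellulose blot probed overnight at 4 °C for cyclin D1 or α5 integrin subunit; densitometry normalized to α-tubulin, percent of vehicle, mean ± SD of three experiments.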

IGROV-1 [2] = assay: Antiproliferative activity against human IGROV-1 cells assessed as doubling time at 5 uM incubated for 24 to 48 hrs (reference value: 23.9 +/- 2.4 hrs); type: functional; details: time 24-48 hrs
In short: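 Quantitative phase imaging on IGROV1 seeded 4×10^3/well, 24 h later given 5 μM (six replicates; DMSO ≤0.1% final). Images hourly for 2 days at 37 °C, 5% CO2. Cell count and confluence normalized to experiment start; doubling time derived from growth.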

IGROV-1 [3] = assay: Downregulation of CCND1 level in human IGROV-1 cells at 5 uM incubated for 6 hrs by Western blot analysis; type: functional, cell-based; in short: as §1
IGROV-1 [4] = assay: Induction of cell cycle arrest in human IGROV-1 cells assessed as decrease in cell accumulation at G2/M phase at 5 uM incubated for 24 hrs by PI staining based flow cytometry relative to control; type: functional; design: scale not given: the % may be the effect or the level left
In short: (§2)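 IGROV1 plated 2×10^4 cells/cm², after 24 h given 5 μM for 24 h; cells detached, PBS-washed, stained 30 min at room temperature in dark with 50 μg/mL propidium iodide, 10 μg/mL RNase, 0.01% Igepal, 0.1% sodium citrate; DNA content by flow cytometry, phase percentages versus untreated.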

IGROV-1 [5] = assay: Anti-motility activity in human IGROV-1 cells assessed as decrease in cell velocity at 5 uM incubated for 24 hrs; type: functional, cell-based
In short: (§3)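 Livecyte quantitative phase imaging, label-free single-cell tracking; IGROV1 seeded 4×10^3/well, treated after 24 h with 5 μM in six replicates; frames every 60 min for 2 days, 10× objective, 37 °C, 5% CO2. Each cell tracked for displacement, instantaneous velocity and directionality.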

Breast cancer cell line [6] = assay: Cell growth inhibition of human Breast cancer cells incubated for 48 hrs by SRB assay; type: functional; details: read-out: LC50 (the source's name)
In short: (§4)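 NCI DTP five-concentration screen. Cells were seeded at 5 × 10³–4 × 10⁴ cells/well, depending on the line. Compounds were diluted in fresh medium and added at scalar concentrations over 0–1000 µM or 0–100 µM. After 48 h the cells were fixed in situ, stained with sulforhodamine B, and optical density was read. GI50, TGI and LC50 were derived by NCI procedures, and the panel mean is the mean graph midpoint.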

Colon carcinoma cell = assay: Cytostatic activity against human Colon carcinoma cells incubated for 48 hrs by SRB assay; type: functional
In short: (§5)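 NCI-60 five-concentration screen: lines seeded 5×10^3–4×10^4 cells/well depending on line; compound diluted in fresh medium at scalar concentrations 0–100 or 0–1000 μM; 48 h exposure, in situ fixation, sulforhodamine B protein staining, optical density read; GI50, TGI and LC50 per NCI procedures; panel mean = mean graph midpoint.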

CNS carcinoma cell = assay: Cytostatic activity against human CNS carcinoma cells incubated for 48 hrs by SRB assay; type: functional; in short: as §5
IGROV-1 [7] = assay: Downregulation of CCND1 mRNA level in human IGROV-1 cells at 5 uM pretreated for 24 hrs followed by UV exposure for 6 hrs by qRT-PCR analysis; type: functional, cell-based; details: time 30.0 hrs
In short: (§6)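 IGROV1 pretreated 24 h with 5 μM then UV-irradiated (7.5 W lamp, 3 min); CCND1 and RAD51 mRNA by qRT-PCR after column RNA extraction and reverse transcription, fold change versus vehicle; at least triplicate, Student's t-test.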

Melanoma cell line [8] = assay: Cell growth inhibition of human Melanoma cells incubated for 48 hrs by SRB assay; type: functional; in short: as §5
IGROV-1 [9] = assay: Downregulation of CCND1 mRNA level in human IGROV-1 cells at 5 uM incubated for 6 hrs by RT-PCR analysis; type: functional, cell-based
In short: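 IGROV1 given 5 μM versus vehicle; RNA extracted by spin column, reverse transcribed, CCND1, CDKN1A and ITAG5 transcripts quantified by qRT-PCR as fold change versus vehicle; at least triplicate, Student's t-test, p<0.05.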

Prostatic carcinoma cell = assay: Cell growth inhibition of human Prostate carcinoma cells incubated for 48 hrs by SRB assay; type: functional; in short: as §5
[10] = test system: Panel NCI-60 (60 carcinoma cell lines); assay: Cell growth inhibition of human Panel NCI-60 (60 carcinoma cell lines) incubated for 48 hrs by SRB assay; type: functional; in short: as §5
[11] = Cell growth inhibition of human Leukemia cancer cells incubated for 48 hrs by SRB assay; type: functional; in short: as §5
IGROV-1 [12] = assay: Downregulation of RAD51 level in human IGROV-1 cells at 5 uM pretreated for 24 hrs followed by UV exposure for 6 hrs by Western blot analysis; type: functional, cell-based; details: time 30.0 hrs
In short: (§7)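 IGROV1 pretreated 24 h with 5 μM, then UV-irradiated with a 7.5 W lamp for 3 min; UV alone as positive control. Cyclin D1 and RAD51 by RIPA-lysate Western blot normalized to α-tubulin; γH2AX by acid-extracted histone blot normalized to H1; percent of vehicle, mean ± SD, three experiments.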

Breast cancer cell line [13] = assay: Cytotoxicity against human Breast cancer cells incubated for 48 hrs by SRB assay; type: functional; in short: as §5
Melanoma cell line [14] = assay: […] against human Melanoma cells incubated for 48 hrs by SRB assay; type: functional; details: read-out: LC50 (the source's name); in short: as §4
IGROV-1 [15] = assay: Downregulation of RAD51 mRNA level in human IGROV-1 cells at 5 uM pretreated for 24 hrs followed by UV exposure for 6 hrs by qRT-PCR analysis; type: functional, cell-based; details: time 30.0 hrs; in short: as §6
[16] = Cytotoxicity against human HDFa cells assessed as reduction in cell viability incubated for 24 hrs by MTT assay; type: toxicity, cell-based
In short: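 IGROV1 and HDFa in RPMI 1640 + 10% FCS, 2 mM glutamine, 37 °C, 5% CO2; seeded 1.5×10^4/well, after 24 h exposed 24 h to 0.010–500 μM (DMSO ≤0.1%). MTT 0.2 mg/mL in PBS 2 h at 37 °C, absorbance 570 nm; IC50 from dose-response, three independent experiments each in triplicate; SI = HDFa IC50/IGROV1 IC50.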

IGROV-1 [17] = assay: Anti-motility activity in human IGROV-1 cells assessed as decrease in cell displacement at 5 uM incubated for 24 hrs; type: functional, cell-based; in short: as §3
IGROV-1 [18] = assay: Effect on directionality of human IGROV-1 cells at 5 uM incubated for 24 hrs; type: functional, cell-based; in short: as §3
[19] = Upregulation of histone H2/H3 acetylation in human IGROV-1 cells incubated for 6 hrs by Western blot analysis relative to control; type: functional
In short: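 IGROV1 seeded 1.5×10^4 cells/cm², after 48 h exposed 6 h to 5 μM final; histones acid-extracted (0.4 N H2SO4) from nuclei isolated with 10 mM butyrate washes, acetone-precipitated, 15% SDS-PAGE, blotted with anti-acetyl-lysine; densitometry normalized to histone H1, percent of vehicle, mean ± SD of three experiments.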

IGROV-1 [20] = assay: Induction of cell cycle arrest in human IGROV-1 cells assessed as decrease in cell accumulation at S phase at 5 uM incubated for 24 hrs by PI staining based flow cytometry relative to control; type: functional; design: scale not given: the % may be the effect or the level left; in short: as §2
Ovarian cancer cell line = assay: Cytostatic activity against human Ovarian cancer cells incubated for 48 hrs by SRB assay; type: functional; in short: as §5
IGROV-1 [21] = assay: Downregulation of CCND1 level in human IGROV-1 cells at 5 uM pretreated for 24 hrs followed by UV exposure for 6 hrs by Western blot analysis; type: functional, cell-based; details: time 30.0 hrs; in short: as §7

Compound: CC(C)(C)c1cc(/C=C2/C(=O)Nc3cc(Cl)ccc32)c(O)c(/C=C2/C(=O)Nc3cc(Cl)ccc32)c1
- Activity (IGROV-1 [1]): Active
- Time (IGROV-1 [2]): 113.3 h
- Activity (IGROV-1 [3]): Active
- Activity (IGROV-1 [4]): 11.9%
- Activity (IGROV-1 [5]): Active
- CC50 (Breast cancer cell line [6]): 2.95 µM
- TGI (Colon carcinoma cell): 13.2 µM
- GI (CNS carcinoma cell): 11.75 µM
- Activity (IGROV-1 [7]): Active
- GI (Melanoma cell line [8]): 2.82 µM
- Activity (IGROV-1 [9]): Active
- GI (Prostatic carcinoma cell): 3.63 µM
- GI50 [10]: 3.02 µM
- GI50 [11]: 2.45 µM
- Activity (IGROV-1 [12]): Active
- GI (Breast cancer cell line [13]): 48.98 µM
- CC50 (Melanoma cell line [14]): 8.51 µM
- Activity (IGROV-1 [15]): Active
- IC50 at 24 h [16]: 21.9 µM
- Activity (IGROV-1 [17]): Active
- Activity (IGROV-1 [18]): inactive
- Activity [19]: 55.2%
- Activity (IGROV-1 [20]): 21.2%
- TGI (Ovarian cancer cell line): 10 µM
- Activity (IGROV-1 [21]): Active
